Test results as given in PMC8336483 (Chemical Science, 2021).

Tested on: MDA-MB-231 cells
Format: cell-based, human
Settings: 1 h incubation
How it was run: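 MDA-MB-231 cells incubated 1 h with fluorescent conjugates or linker-functionalised fluorescein, then analysed by fluorescence correlation spectroscopy in the cytoplasm. Probe hydrodynamic radii and cytoplasmic viscosity were first determined by FCS. Cytoplasmic diffusion coefficients came from autocorrelation curves and were compared with values predicted for free diffusion using a cytoplasm viscosity model.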

FAM-PEG
FCS autocorrelation of fluorescence signal in cells: no autocorrelation of fluorescence signal was detected
